Bioassay records deposited in PubChem BioAssay by several laboratories.
UCH37 DUB inh: human UCH37 deubiquitinating enzyme inhibition | Q9Y5K5 | purified proteasome/UCH37, Ub-AMC cleavage fluorescence | inhibition, % (test concentration not listed) | 330,000 compounds, 0.33% hits | AID 588478;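 active = mean inhibition over replicate wells above about 20%, limit read from the data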;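 note: 0% = compound-free wells with enzyme and 100% = wells lacking proteasome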
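assay system = human UCH37 enzyme supplied as purified proteasome complex | amount = proteasome at 0.15 nM in the dispensed enzyme solution | schedule = 30 min compound-proteasome preincubation then 25 min substrate reaction, room temperature | measured by = fluorescence, ex 355 nm, em 460 nm | benchmarks = no-proteasome wells (full inhibition) and compound-free wells (no inhibition)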
ALR H2O2 inh: blocks human ALR sulfhydryl oxidase activity; P55789; purified ALR, DTT oxidation, H2O2 HRP-luminol luminescence; inhibition, % (concentration not given with the values); 290,000 compounds, 3.8% hits; AID 485317;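 active = mean replicate inhibition above about 79%, with every replicate also reaching it, limit read from the data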
M18AAP inhibitor: blocks P. falciparum M18 aspartyl aminopeptidase | 290,000 compounds, 1.2% hits | recombinant PfM18AAP, H-Glu-NHMec fluorogenic cleavage | inhibition, % at 7.35 µM;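 active = inhibition above the campaign mean inhibition over all tested compounds plus 3 SD, cut at about 28% in these data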;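 note: 0% = plate median of test compound wells and 100% = 2 mM ZnCl2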
Rtt109 Vps75: C. albicans Rtt109 histone acetyltransferase inhibition; AID 540336; 330,000 compounds, 0.16% hits; purified Rtt109/Vps75, ThioGlo CoA-SH fluorescence, 4 h; inhibition, % at 34.9 µM;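 active = inhibition of at least 50% in every replicate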
HDAC3 inhib: human HDAC3 inhibition | inhibition, % at 8.3 µM | AID 2718 | 320,000 compounds, 0.15% hits | recombinant HDAC3, fluorogenic peptide/trypsin coupled, fluorescence | O15379; in the data active = inhibition above about 26%, passing the limit was not always enough
FAS-TE inh: blocks the thioesterase domain of human fatty acid synthase; AID 602261; recombinant FAS-TE, OMFH fluorogenic substrate, fluorescence endpoint; 360,000 compounds, 0.67% hits; inhibition, % at 15 µM;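 active = compounds whose normalised, plate-corrected inhibition of enzyme fluorescence in the single-dose primary screen is 50% or more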;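 note: 0% = DMSO with enzyme and 100% = substrate without enzyme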
Target sequence (P49327 whole entry, looked up, the tested form may be a part): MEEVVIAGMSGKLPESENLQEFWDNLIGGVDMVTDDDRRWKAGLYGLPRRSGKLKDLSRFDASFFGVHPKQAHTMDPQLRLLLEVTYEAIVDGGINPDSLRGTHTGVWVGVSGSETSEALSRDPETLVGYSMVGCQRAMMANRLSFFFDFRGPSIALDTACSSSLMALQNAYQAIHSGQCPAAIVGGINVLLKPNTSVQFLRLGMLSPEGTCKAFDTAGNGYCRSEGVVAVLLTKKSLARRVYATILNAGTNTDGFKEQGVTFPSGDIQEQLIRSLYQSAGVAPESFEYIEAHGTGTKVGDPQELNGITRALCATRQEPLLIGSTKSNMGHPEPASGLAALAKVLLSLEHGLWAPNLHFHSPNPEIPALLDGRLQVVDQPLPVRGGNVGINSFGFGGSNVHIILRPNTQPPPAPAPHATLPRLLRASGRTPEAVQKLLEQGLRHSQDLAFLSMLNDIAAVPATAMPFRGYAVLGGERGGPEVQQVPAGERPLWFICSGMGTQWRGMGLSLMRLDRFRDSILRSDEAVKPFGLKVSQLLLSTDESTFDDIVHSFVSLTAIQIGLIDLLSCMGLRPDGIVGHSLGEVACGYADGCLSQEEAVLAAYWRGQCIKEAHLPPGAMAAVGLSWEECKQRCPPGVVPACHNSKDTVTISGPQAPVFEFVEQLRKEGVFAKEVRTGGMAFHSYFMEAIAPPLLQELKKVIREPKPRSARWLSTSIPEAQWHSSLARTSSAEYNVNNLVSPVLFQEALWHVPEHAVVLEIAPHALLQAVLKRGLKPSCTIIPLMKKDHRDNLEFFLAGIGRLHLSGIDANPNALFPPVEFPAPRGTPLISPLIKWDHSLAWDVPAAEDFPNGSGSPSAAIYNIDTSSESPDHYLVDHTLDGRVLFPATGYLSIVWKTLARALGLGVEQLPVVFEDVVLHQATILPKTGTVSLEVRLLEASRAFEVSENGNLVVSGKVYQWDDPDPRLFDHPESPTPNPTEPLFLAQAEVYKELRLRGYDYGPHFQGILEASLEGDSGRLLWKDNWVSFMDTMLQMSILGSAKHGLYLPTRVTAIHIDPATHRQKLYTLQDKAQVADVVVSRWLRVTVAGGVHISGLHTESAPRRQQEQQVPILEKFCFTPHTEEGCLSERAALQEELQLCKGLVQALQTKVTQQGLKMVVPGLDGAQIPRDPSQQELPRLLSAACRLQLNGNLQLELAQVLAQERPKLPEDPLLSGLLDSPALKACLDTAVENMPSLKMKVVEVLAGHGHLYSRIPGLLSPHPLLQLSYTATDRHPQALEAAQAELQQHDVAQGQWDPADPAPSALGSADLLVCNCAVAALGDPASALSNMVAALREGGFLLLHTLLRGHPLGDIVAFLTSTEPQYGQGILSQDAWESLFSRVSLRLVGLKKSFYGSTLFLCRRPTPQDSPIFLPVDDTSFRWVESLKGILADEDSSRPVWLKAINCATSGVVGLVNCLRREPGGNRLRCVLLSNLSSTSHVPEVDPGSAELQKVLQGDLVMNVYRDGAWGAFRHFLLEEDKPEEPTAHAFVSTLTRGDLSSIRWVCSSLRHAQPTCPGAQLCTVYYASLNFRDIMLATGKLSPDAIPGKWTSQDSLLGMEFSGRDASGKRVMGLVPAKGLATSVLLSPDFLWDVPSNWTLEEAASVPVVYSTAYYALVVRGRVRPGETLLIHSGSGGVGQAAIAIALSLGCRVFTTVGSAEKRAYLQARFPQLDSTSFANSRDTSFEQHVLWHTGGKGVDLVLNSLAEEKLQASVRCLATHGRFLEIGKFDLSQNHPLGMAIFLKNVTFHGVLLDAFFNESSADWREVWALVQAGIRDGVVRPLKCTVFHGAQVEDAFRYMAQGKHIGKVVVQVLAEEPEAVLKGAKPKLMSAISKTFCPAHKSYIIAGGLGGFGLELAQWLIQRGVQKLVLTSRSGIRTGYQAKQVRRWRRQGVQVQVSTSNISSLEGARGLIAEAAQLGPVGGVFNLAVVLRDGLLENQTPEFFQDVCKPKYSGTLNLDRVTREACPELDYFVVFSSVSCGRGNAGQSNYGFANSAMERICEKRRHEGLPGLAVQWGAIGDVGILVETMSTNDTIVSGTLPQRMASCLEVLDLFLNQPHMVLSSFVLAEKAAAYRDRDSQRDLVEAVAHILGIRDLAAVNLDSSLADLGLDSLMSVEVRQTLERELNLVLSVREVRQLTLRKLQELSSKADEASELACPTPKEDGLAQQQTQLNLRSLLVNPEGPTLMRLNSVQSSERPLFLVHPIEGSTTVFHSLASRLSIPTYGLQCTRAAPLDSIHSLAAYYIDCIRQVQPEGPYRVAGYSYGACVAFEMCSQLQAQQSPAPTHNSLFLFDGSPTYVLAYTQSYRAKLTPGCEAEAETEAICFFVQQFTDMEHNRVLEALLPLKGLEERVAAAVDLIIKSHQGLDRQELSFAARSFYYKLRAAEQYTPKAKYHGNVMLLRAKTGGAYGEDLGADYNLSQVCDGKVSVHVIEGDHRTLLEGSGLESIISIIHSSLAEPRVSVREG
FAS-TE inh conf: confirmation of human fatty acid synthase thioesterase inhibitors; shares compounds with FAS-TE inh; recombinant FAS-TE, OMFH fluorogenic substrate, fluorescence; inhibition, % at 15 µM; 2,300 compounds, 45% hits;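 active = compounds inhibiting the enzyme by at least 50% at 15 µM in any one of the replicates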;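 note: 0% = enzyme with DMSO only and 100% = wells lacking enzyme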
* hit, by the source's call; / = no result given. Sampled rows, rich in hits. Any-hit rate of the full collection: about 4.6%.

SMILES	UCH37 DUB inh	ALR H2O2 inh	M18AAP inhibitor	Rtt109 Vps75	HDAC3 inhib	FAS-TE inh	FAS-TE inh conf
Cc1ccc(SCc2ccc(C(=O)Nc3cccc([N+](=O)[O-])c3C)cc2)cc1	1	-1	1	0	-3	51*	31
COc1cc2nc(CN(C)Cc3ccc(SC)cc3)[nH]c(=O)c2cc1OC	5	-5	-5	-11	5	-5	/
CC[C@@]12C(=O)N(c3cccc(Br)c3)C(=O)N1[C@H](c1cccc(C)c1)[C@@H]1C(=O)N(Cc3ccccc3)C(=O)[C@@H]12	1	/	/	15	6	55*	31
O=C(COc1ncnc2ccccc12)Nc1cc([N+](=O)[O-])ccc1Cl	4	0	2	-5	-4	51*	3
COc1ccc(/C=C(\NC(=O)c2ccc([N+](=O)[O-])cc2)C(=O)NCCCn2ccnc2)cc1	1	-8	-6	-1	4	74*	81*
Cc1ccc2c(c1)[C@H]1[C@H](CO2)[C@H](c2ccccc2)[C@]2(C)C(=O)Nc3cc(Cl)ccc3C(=O)N12	1	-2	/	2	-1	93*	30
N#Cc1cc(-c2ccccc2)cn(Cc2c(Cl)cccc2Cl)c1=O	-129	-4	1	-6	4	62*	25*
Cc1ccc(S(=O)(=O)NN=Cc2cc(Br)c(C)o2)cc1	5	/	/	/	/	/	/
COc1ccccc1N1CCN(C(=O)CCn2c(=O)[nH]c3ccsc3c2=O)CC1	4	24	1	-1	-1	-7	/
O=C(Cn1cnc([N+](=O)[O-])n1)NN=Cc1ccccc1O	-2	/	/	/	/	/	/
CCOc1ccc(-c2csc(/C(C#N)=C\c3ccc(O)c([N+](=O)[O-])c3)n2)cc1	8	-5	-2	3	5	72*	61*
CC(Cn1ncc(N2CCOCC2)c(Cl)c1=O)=NO	3	/	/	/	/	/	/
N#Cc1cc2sc3nnc(-c4ccncc4)n3c2cc1C#N	4	-10	0	-3	-8	75*	53*
Cc1cccc(C=NNC(=O)c2ccc(NC(=O)c3ccc(F)cc3)cc2)n1	5	/	/	/	/	/	/
COc1ccc(OC)c(S(=O)(=O)ON2C(=O)c3ccccc3C2=O)c1	1	-6	4	-12	37*	79*	66*
COc1ccc(C(C)=NNC(=O)CNC(=O)COc2ccccc2)c(OC)c1	1	/	/	/	/	/	/
C[C@H]1CN([C@@H](C)CO)C(=O)c2cc(NC(=O)Nc3cccc4ccccc34)ccc2O[C@@H]1CN(C)Cc1ccc(-c2ccccc2)cc1	1	1	/	-27	3	60*	16
CCn1cc(C(=O)NCc2ccco2)c(=O)c2cc(S(=O)(=O)N3CC(C)CC(C)C3)ccc21 (stereo unspecified)	5	10	11	7	-1	78*	87*
COc1ccc(C(C)=Nn2cnnc2)cc1	-2	/	/	/	/	/	/
Cn1ccnc1SCC(=O)NC1CCCC1	4	/	-8	-22	-1	-4	/
O=C(NCc1ccc(C(F)(F)F)cc1)C1CC(c2c(Cl)cccc2Cl)=NO1 (stereo unspecified)	2	0	-7	-3	14	55*	55*
CCN1C(=O)[C@H]2[C@@H](c3ccc(-c4ccc5c(c4)OCO5)cc3)N[C@@](Cc3ccccc3)(C(=O)OC)[C@H]2C1=O	2	-2	/	4	6	67*	32
O=C1[C@H]2[C@@H](c3ccc(F)cc3)N3C(=O)N(c4cccc(Br)c4)C(=O)[C@@]3(Cc3ccccc3)[C@H]2C(=O)N1C1CCCCC1	-6	-6	/	7	-2	80*	35
CC(=O)NC(=S)Nc1sc2c(c1C#N)CCCCC2	3	/	4	9	/	57*	59*
O=C(O)COc1ccccc1C=NNc1ccc(S(=O)(=O)Nc2ccc(Cl)cc2)cc1[N+](=O)[O-]	17	/	/	/	/	/	/
SMILES	UCH37 DUB inh	ALR H2O2 inh	M18AAP inhibitor	Rtt109 Vps75	HDAC3 inhib	FAS-TE inh	FAS-TE inh conf
O=c1[nH]nc(NN=Cc2ccc(Cl)cc2Cl)c(=O)[nH]1	7	/	/	/	/	/	/
Cc1ccc([N+](=O)[O-])cc1S(=O)(=O)N(C(=O)c1ccncc1)c1ccc2oc3c(c2c1)CCCC3	3	0	-2	-9	-2	72*	26
CN(C(=O)c1cccc(NC(=O)Cc2ccc(NC(=O)C3CCCN(S(=O)(=O)c4cccc([N+](=O)[O-])c4)C3)cc2)c1)C1CCCC1 (stereo unspecified)	4	/	/	-7	/	69*	19
COc1ccc(NC(=O)CSc2nc3c(c(=O)n2-c2ccccc2OC)SCC3)cc1	3	64	2	-5	/	0	/
COc1ccc(NC(=O)Nc2cccc3c2O[C@H](CN(C)C(=O)Nc2ccc(C(F)(F)F)cc2)[C@@H](C)CN([C@H](C)CO)C3=O)cc1	3	-9	/	2	-2	52*	56*
C=C(C)C1CC=C(C)C(=NNC(=S)Nc2ccccc2)C1 (stereo unspecified)	2	/	/	/	/	/	/
O=C(O)c1ccccc1-c1ccccc1C(=O)Nc1ccc(F)cc1	1	2	4	5	-2	-3	/
CCOc1cc(C=NNc2nc(N3CCCCC3)nc(N3CCCCC3)n2)ccc1OC(=O)c1ccco1	3	/	/	/	/	/	/
O=C(NCCCc1ccccc1)c1ccc([N+](=O)[O-])cc1Cl	0	-9	1	-1	5	84*	88*
COc1ccccc1-n1c(-c2ccco2)n[nH]c1=S	-2	/	13	-13	3	-6	/
COc1ccc(C=NNc2nc(Nc3ccccc3)nc(N3CCCC3)n2)cc1	5	/	/	/	/	/	/
COc1ccc2c(c1)CC(C)CC2=NNC(=O)c1ccco1 (stereo unspecified)	7	/	/	/	/	/	/
CN(C)S(=O)(=O)c1ccc(N2CCCC2)c(C(=O)Nc2nc(-c3ccc(F)cc3)cs2)c1	5	6	-3	-5	-4	56*	24
CCOC1=C2CN(S(=O)(=O)c3ccc(C)cc3)[C@@H](c3ccccc3)C[C@H]2[C@H]2C(=O)N(c3ccccc3)C(=O)[C@H]2C1	/	/	/	/	/	69*	9
COc1ccc2c(c1)OC[C@H]1[C@H]2N2C(=O)c3ccc(C)cc3NC(=O)[C@@]2(C)[C@H]1c1ccccc1	3	3	/	3	1	90*	40
